Measured values taken from ChEMBL document CHEMBL1212832, “Antiprotozoal steroidal saponins from the marine sponge Pandaros acanthifolium” (J Nat Prod, 2010).
pIC50: −log10 of the molar value. Activity calls are given as the source filed them. The rule behind the calls is not given here.

Key:
[1] = Inhibition of Plasmodium falciparum recombinant FabI at 20 ug/mL by spectrophotometric analysis
[2] = target: T1, Fatty acid synthase (Plasmodium falciparum) (UniProt Q965D7); experiment: Inhibition of Plasmodium falciparum recombinant FabZ at 20 ug/mL by spectrophotometric analysis
T1 sequence (whole entry): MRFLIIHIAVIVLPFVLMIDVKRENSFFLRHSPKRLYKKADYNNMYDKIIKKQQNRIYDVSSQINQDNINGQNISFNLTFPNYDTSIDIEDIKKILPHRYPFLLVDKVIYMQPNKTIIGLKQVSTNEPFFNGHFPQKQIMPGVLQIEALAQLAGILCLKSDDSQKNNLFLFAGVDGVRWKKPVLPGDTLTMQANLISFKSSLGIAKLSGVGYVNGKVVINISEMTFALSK

Trypanosoma cruzi = experiment: Trypanocidal activity against trypomastigote form of Trypanosoma cruzi Tulahuen infected in rat L6 cells after 96 hrs; format: functional, organism-based; settings: L6, 96 h
Outline: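 L6 cells seeded at 2000 per well in RPMI 1640 with 10% FBS, 2 mM L-glutamine; after 24 h, 5000 trypomastigotes of the LacZ-expressing C2C4 line added. After 48 h, medium replaced with seven 3-fold dilutions (90–0.12 µg/mL) for 96 h.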

[3] = system: Trypanosoma brucei rhodesiense; experiment: Trypanocidal activity against Trypanosoma brucei rhodesiense STIB 900 after 72 hrs; format: functional, organism-based; settings: STIB 900, 72 h
Outline: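 Bloodstream forms (10^4 per well) in MEM with 25 mM HEPES, extra glucose, non-essential amino acids, 2-mercaptoethanol, pyruvate and 15% heat-inactivated horse serum; seven 3-fold dilutions from 90 to 0.12 µg/mL, 72 h at 37 °C, 5% CO2. Resazurin added for 2–4 h, fluorescence at ex 536/em 588 nm; melarsoprol as standard.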

[4] = target: T2, 3-oxoacyl-acyl-carrier protein reductase (Plasmodium falciparum) (UniProt Q965D6); experiment: Inhibition of Plasmodium falciparum recombinant FabG at 20 ug/mL by spectrophotometric analysis
T2 sequence (whole entry): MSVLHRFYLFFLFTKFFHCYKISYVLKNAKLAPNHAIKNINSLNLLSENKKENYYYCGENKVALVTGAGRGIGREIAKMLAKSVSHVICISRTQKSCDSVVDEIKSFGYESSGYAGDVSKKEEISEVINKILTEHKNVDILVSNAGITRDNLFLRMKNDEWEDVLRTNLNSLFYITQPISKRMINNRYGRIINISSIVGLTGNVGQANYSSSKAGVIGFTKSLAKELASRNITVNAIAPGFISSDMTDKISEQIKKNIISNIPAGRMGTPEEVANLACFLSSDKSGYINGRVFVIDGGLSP

Leishmania donovani = experiment: Antileishmanial activity against Leishmania donovani (MHOM/ET/67/L82) amastigotes after 72 hrs; format: functional, organism-based; settings: MHOM/ET/67/L82, 72 h
L6 = experiment: Cytotoxicity against rat L6 cells after 72 hrs by Alamar blue assay; format: cell-based; settings: l6, 72 h
Outline: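 4 × 10^4 L6 cells per well in RPMI 1640 with 10% FBS and L-glutamine, exposed 72 h to seven 3-fold dilutions (90–0.12 µg/mL). Resazurin (Alamar Blue) added for 2 h, fluorescence read at ex 536/em 588 nm.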

Plasmodium falciparum = experiment: Antimalarial activity against chloroquine and pyrimethamine-resistant Plasmodium falciparum K1 assessed as inhibition of [3H]hypoxanthine incorporation after 48 hrs by scintillation counting; format: functional, organism-based
Outline: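 K1 strain (chloroquine- and pyrimethamine-resistant) cultured in RPMI 1640 with 5% Albumax II, 0.2% w/v glucose, 0.03% L-glutamine. Two-fold dilution series from DMSO stocks, final DMSO ≤0.25%. 48 h at 37 °C, then 0.1 µCi [3H]-hypoxanthine added and incubated 24 h more. Freeze-stopped at -80 °C, harvested onto glass fiber filters, scintillation counted. IC50 calculated. Chloroquine as standard.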

SMILES	Activity [1]	Activity [2]	pIC50 (Trypanosoma cruzi)	pIC50 [3]	Activity [4]	pIC50 (Leishmania donovani)	Activity (L6)	pIC50 (Plasmodium falciparum)
CC[C@@H](C(=O)C[C@@H](C)C1=C(O)C(=O)[C@@H]2[C@@H]3CC[C@H]4C[C@@H](O[C@@H]5O[C@H](C(=O)O)[C@@H](O)[C@H](O)[C@H]5O[C@@H]5O[C@H](CO)[C@@H](O)[C@H](O)[C@H]5O)CC[C@]4(C)[C@H]3CC[C@]12C)C(C)C [PANDAROSIDE A]	inactive	inactive	4.28	5.04	inactive	4.71	48.9 µM	4.75
O=C(Cn1ccnc1[N+](=O)[O-])NCc1ccccc1 [BENZNIDAZOLE]			5.58					
COC(=O)[C@H]1O[C@@H](O[C@H]2CC[C@@]3(C)[C@@H](CC[C@H]4[C@H]5C(=O)C(O)=C([C@H](C)CC(=O)CC(C)C)[C@@]5(C)CC[C@@H]43)C2)[C@H](O)[C@@H](O)[C@@H]1O [METHYL ESTER PANDAROSIDE D]	inactive	inactive	4.67	4.39	inactive	4.86	106 µM	5.29
CC(C)CC(=O)C[C@@H](C)C1=C(O)C(=O)[C@@H]2[C@@H]3CC[C@H]4C[C@@H](O[C@@H]5O[C@H](C(=O)O)[C@@H](O)[C@H](O)[C@H]5O[C@@H]5O[C@H](CO)[C@@H](O)[C@H](O)[C@H]5O)CC[C@]4(C)[C@H]3CC[C@]12C [PANDAROSIDE C]	inactive	inactive	< 3.92	4.18	inactive	< 3.92	> 120 µM	< 4.60
CC[C@@H](C(=O)C[C@@H](C)C1=C(O)C(=O)[C@@H]2[C@@H]3CC[C@H]4C[C@@H](O[C@@H]5O[C@H](C(=O)OC)[C@@H](O[C@H]6O[C@H](C)[C@@H](O)[C@H](O)[C@@H]6O)[C@H](O)[C@H]5O)CC[C@]4(C)[C@H]3CC[C@]12C)C(C)C [METHYL ESTER PANDAROSIDE I]	inactive	inactive	4.66	4.57	inactive	4.54	59.6 µM	4.89
C=C(C(=O)C[C@@H](C)C1=C(O)C(=O)[C@@H]2C3=C(CC[C@]12C)[C@@]1(C)CC[C@H](O[C@@H]2O[C@H](C(=O)OC)[C@@H](O)[C@H](O[C@@H]4OC[C@@H](O)[C@H](O)[C@H]4O)[C@H]2O)C[C@@H]1CC3)C(C)C [METHYL ESTER PANDAROSIDE E]	inactive	inactive	4.21	4.84	inactive	4.38	76.9 µM	5.23
C=C(C(=O)C[C@@H](C)C1=C(O)C(=O)[C@@H]2C3=C(CC[C@]12C)[C@@]1(C)CC[C@H](O[C@@H]2O[C@H](C(=O)O)[C@@H](O)[C@H](O[C@@H]4OC[C@@H](O)[C@H](O)[C@H]4O)[C@H]2O)C[C@@H]1CC3)C(C)C [PANDAROSIDE E]	inactive	inactive	4.15	5.03	inactive	4.80	40.9 µM	4.86
COC(=O)[C@H]1O[C@@H](O[C@H]2CC[C@@]3(C)[C@@H](CC[C@H]4[C@H]5C(=O)C(O)=C([C@H](C)CC(=O)CC(C)C)[C@@]5(C)CC[C@@H]43)C2)[C@H](O[C@@H]2O[C@H](CO)[C@@H](O)[C@H](O)[C@H]2O)[C@@H](O)[C@@H]1O [METHYL ESTER PANDAROSIDE C]	inactive	inactive	4.00	4.21	inactive	4.35	> 120 µM	< 4.60
CC[C@@H](C(=O)C[C@@H](C)C1=C(O)C(=O)[C@@H]2[C@@H]3CC[C@H]4C[C@@H](O[C@@H]5O[C@H](C(=O)OC)[C@@H](O)[C@H](O)[C@H]5O[C@@H]5O[C@H](CO)[C@@H](O)[C@H](O)[C@H]5O)CC[C@]4(C)[C@H]3CC[C@]12C)C(C)C [METHYL ESTER PANDAROSIDE A]	inactive	inactive	< 3.92	3.94	inactive	4.18	> 120 µM	< 4.60
CC(C)CC(=O)C[C@@H](C)C1=C(O)C(=O)[C@@H]2[C@@H]3CC[C@H]4C[C@@H](O[C@@H]5O[C@H](C(=O)O)[C@@H](O)[C@H](O)[C@H]5O)CC[C@]4(C)[C@H]3CC[C@]12C [PANDAROSIDE D]	inactive	inactive	4.09	4.82	inactive	4.51	96.6 µM	4.87
CC[C@@H](C(=O)C[C@@H](C)C1=C(O)C(=O)[C@@H]2[C@@H]3CC[C@H]4C[C@@H](O[C@@H]5O[C@H](C(=O)O)[C@@H](O)[C@H](O[C@@H]6OC[C@@H](O)[C@H](O)[C@H]6O)[C@H]5O)CC[C@]4(C)[C@H]3CC[C@]12C)C(C)C [PANDAROSIDE H]	inactive	inactive	< 3.92	4.16	inactive	4.33	> 120 µM	4.64
CC[C@@H](C(=O)C[C@@H](C)C1=C(O)C(=O)[C@@H]2[C@@H]3CC[C@H]4C[C@@H](O[C@@H]5O[C@H](C(=O)O)[C@@H](O)[C@H](O)[C@H]5O)CC[C@]4(C)[C@H]3CC[C@]12C)C(C)C	inactive	inactive			inactive			
CC[C@@H](C(=O)C[C@@H](C)C1=C(O)C(=O)[C@@H]2[C@@H]3CC[C@H]4C[C@@H](O[C@@H]5O[C@H](C(=O)O)[C@@H](O[C@H]6O[C@H](C)[C@@H](O)[C@H](O)[C@@H]6O)[C@H](O)[C@H]5O)CC[C@]4(C)[C@H]3CC[C@]12C)C(C)C [PANDAROSIDE I]	inactive	inactive	4.15	4.72	inactive	4.44	> 120 µM	< 4.60
COc1cc([C@@H]2c3cc4c(cc3[C@H](O)[C@H]3COC(=O)[C@H]23)OCO4)cc(OC)c1OC [PODOFILOX]							0.012 µM	
CC[C@@H](C(=O)C[C@@H](C)C1=C(O)C(=O)[C@@H]2[C@@H]3CC[C@H]4C[C@@H](O[C@@H]5O[C@H](C(=O)OC)[C@@H](O)[C@H](O[C@@H]6OC[C@@H](O)[C@H](O)[C@H]6O)[C@H]5O)CC[C@]4(C)[C@H]3CC[C@]12C)C(C)C [METHYL ESTER PANDAROSIDE H]	inactive	inactive	4.44	4.70	inactive	4.78	43.3 µM	4.99
COC(=O)[C@H]1O[C@@H](O[C@H]2CC[C@]3(C)C4=C(CC[C@H]3C2)[C@H]2C(=O)C(O)=C([C@H](C)CC(=O)[C@H](C)C(C)C)[C@@]2(C)CC4)[C@H](O)[C@@H](O[C@@H]2OC[C@@H](O)[C@H](O)[C@H]2O)[C@@H]1O [METHYL ESTER PANDAROSIDE F]	inactive	inactive	4.60	4.26	inactive	4.57	42.1 µM	5.00
